Experimental data published in PMC11975418 (Nature medicine, 2023).

Legend:
AML trial = type: in vivo, human; details: for Average highest lactate level during OXPHOS: AML
How it was run: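 Both trials graded adverse events with NCI CTCAE v4.03. In the AML trial, all patients had close monitoring of lactate, blood pH and electrolytes. Patients with lactate >4 mmol/L, pH <7.30 and symptoms were hospitalised for at least 24 h. Dose-limiting lactic acidosis was lactate >4.0 mmol/L, pH <7.35, low CO2, raised anion gap and/or symptoms, confirmed by arterial sampling.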

Solid Tumor trial = type: in vivo, human; details: for Average highest lactate level during OXPHOS: Solid Tumors
relapsed/refractory AML = assay: AML trial: response by European LeukemiaNet 2017; type: in vivo, human; details: n=17
How it was run: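 Relapsed/refractory AML patients were dosed by cohort. Cohorts 1–2 got 0.5 or 1.0 mg on Day 1 and Day 8 of cycle 1, then daily in later cycles. Cohorts 3–4 got induction of 2.0 or 2.5 mg daily on Days 1–7. Maintenance followed at 0.5 mg once weekly (cohort 3) or 1.0 mg thrice weekly (cohort 4).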

advanced solid tumors = assay: Solid Tumor trial: response by RECISTv1.1; type: in vivo, human
[1] = Human plasma concentrations of IACS-010759; type: in vivo
How it was run: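 Patient plasma (50 μL) was extracted with acetonitrile containing diclofenac internal standard, vortexed 10 min and spun 2000 g for 10 min. Extract was diluted 1:1 with water for LC-MS/MS with the column at 40 °C. MRM transitions were m/z 563.1>172.1 for analyte and 295.9>151.2 for standard. The method was validated over 0.05–50.0 ng/mL.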

AML blasts [2] = assay: Seahorse oxygen consumption rate of AML blasts from treated patients; type: cell-based, human
How it was run: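 Fresh heparinised patient blood was mixed with equal-volume EasySep buffer and depleted of CD3/CD19-positive cells with an antibody cocktail. Isolated blasts were counted and used immediately for Seahorse basal and maximal OCR, normalised to cell number, with 2–6 technical replicates. Sampling was pre-dose (C1D1), after one week (C1D7/C1D14) and during extended dosing (C1D15/21/28). A two-sided paired t-test was used.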

AML blasts [3] = assay: Ratio of mitochondrial to genomic DNA in AML blasts; type: cell-based, human; details: pre- vs post-dose Day 16/21/27/28; p=0.04
AML blasts [4] = assay: Intracellular metabolites in AML blasts; type: cell-based, human
PDX AML-04030094 model = assay: Survival of AML PDX mice; type: in vivo, mouse; details: 1 mg/kg oral, 5-days on/2-days off, NSG AML PDX mice
[5] = system: blasts from the spleen of NSG mice; assay: Baseline OCR of blasts from the spleen of NSG mice; type: in vivo, mouse; details: 0.1 and 0.3 mg/kg, 5-days on/2-days off
How it was run: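 Female NSG mice received 250 cGy cesium irradiation 24 h before tail-vein injection of 0.5 × 10^5 AML PDX cells. Mice were randomized (n=9/group) to vehicle (0.5% methylcellulose) or 0.1, 0.3, 1 or 5 mg/kg test compound, 5 days on/2 days off. Spleens were taken at euthanasia for baseline OCR of blasts. N=5 biologically independent samples; two-sided unpaired t-test.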

[6] = Plasma lactate in NSG and B6 mice; type: in vivo, mouse; details: escalating doses
C57BL/6J mice [7] = assay: Spontaneous pain; type: in vivo, mouse
C57BL/6J mice [8] = assay: Sensorimotor function; type: in vivo, mouse
DRG neurons = assay: Mitochondrial function; type: in vivo, mouse
C57BL/6J mice [9] = assay: Intraepidermal nerve fiber density in hind paw skin; type: in vivo, mouse; details: highest dose
How it was run: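 Male C57BL/6J mice were given vehicle (0.5% methylcellulose) or 1 or 5 mg/kg test compound by oral gavage once daily, 5 days on/2 off, then a further 5 days on. Glabrous hind paw skin was collected 12 days after the final dose. PGP9.5-stained fibres crossing the collagen-stained dermal–epidermal junction were counted by confocal microscopy as IENFs/mm, five random images per mouse. n=12/8/8; one-way ANOVA with Dunnett's; mean ± SE.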

ATF3 = ATF3 expression in DRG; type: in vivo, mouse; details: 1 or 5 mg/kg
How it was run: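 Mice received test compound (1 or 5 mg/kg) or vehicle orally, once daily, 5 days on/2 off, then another 5 days. DRG were taken 12 days after the last dose and processed as PFA-fixed, OCT-embedded 14 μm frozen sections. Sections were incubated overnight with anti-ATF3 (1:500) in PBS with 2% donkey serum and 0.1% saponin, then Alexa 594 secondary and DAPI. Imaging was confocal. Positive control was spared-nerve-injury DRG; staining was repeated three times.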

[10] = Plasma IACS-010759 exposure versus venous lactate in AML and Solid Tumor cohorts; type: in vivo, human
mitochondrial complex I = details: by binding the ND1 subunit at the entrance to the quinone binding channel; cited from earlier work
C57BL/6J mice [11] = assay: Mechanical allodynia of hind paws; type: in vivo, mouse; details: 30 mg/kg ACY-1215 co-administered with 0.3 or 1 mg/kg IACS-010759
C57BL/6J mice [12] = type: in vivo, mouse; details: 30 mg/kg ACY-1215 co-administered with IACS-010759
[13] = end of the first 7-day QD dosing vs pre-treatment
[14] = blasts from Patient 17 (highest exposure), p<0.01
[15] = 30 mg/kg ACY-1215 co-administered with IACS-010759

Cc1nc(-c2nc(-c3ccc(OC(F)(F)F)cc3)no2)nn1Cc1cccc(N2CCC(S(C)(=O)=O)CC2)c1 [IACS-010759]
recommended phase 2 dose (RP2D) (AML trial; AML and Solid Tumor trials): no RP2D was established | grade 1–2 TRAE: elevated blood lactate (AML trial; AML trial patients): 35% | grade 1–2 TRAE: myalgia (AML trial; AML trial patients): 6% | grade 1–2 TRAE: peripheral neuropathy (AML trial; AML trial patients): 12% | grade ≥3 TRAE: peripheral neuropathy (AML trial; AML trial patients): 6% | Average highest lactate level during OXPHOS (AML trial; NP (N=6)): 3.9 mmol/L | Average highest lactate level during OXPHOS (AML trial; Non-NP (N=11)): 3.0 mmol/L | patients with grade 1–3 peripheral neuropathy (Solid Tumor trial; Solid Tumor trial): 11 patients | grade 1–2 TRAE: myalgia (Solid Tumor trial; Solid Tumor trial patients): 30% | grade 1–2 TRAE: peripheral neuropathy (Solid Tumor trial; Solid Tumor trial patients): 35% | grade 1–2 TRAE: vomiting (Solid Tumor trial; Solid Tumor trial patients): 30% | grade ≥3 TRAE: elevated blood lactate (Solid Tumor trial; Solid Tumor trial patients): 9% | grade ≥3 TRAE: nausea (Solid Tumor trial; Solid Tumor trial patients): 9% | grade ≥3 TRAE: peripheral neuropathy (Solid Tumor trial; Solid Tumor trial patients): 4% | painful neuropathy (Solid Tumor trial; Solid Tumor trial patients): not observed | Average highest lactate level during OXPHOS (Solid Tumor trial; NP (N=11)): 4.5 mmol/L | Average highest lactate level during OXPHOS (Solid Tumor trial; Non-NP (N=12)): 2.6 mmol/L | response (European LeukemiaNet 2017) (relapsed/refractory AML): No patient in the AML trial responded | patients with best response of RECISTv1.1 stable disease (advanced solid tumors): eight | maintenance of plasma levels of ≥20 nM ([1]; AML and Solid Tumor trials, all dosing schedules): not maintained with any dosing schedule | terminal half-life ([1]; plasma, patients): approximately 16 hours | patients with >25% reduction in baseline OCR in blasts (AML blasts [2]; [13]): 6/12 | patients with >25% reduction in maximal OCR in blasts (AML blasts [2]; [13]): 8/12 | patients in whom the decrease in baseline OCR was not maintained (AML blasts [2]; extended dosing, among patients with >25% reduction): 2/6 | ratio between mitochondrial and genomic DNA in blasts (AML blasts [3]): significant increase | NAD+ levels (AML blasts [4]; blasts from Patient 16): did not affect | intracellular NMP, NDP and NTP levels (AML blasts [4]; blasts from Patient 16 (weakest exposure)): did not affect levels of NMP, NDP, and NTP | intracellular NMP and NDP levels (AML blasts [4]; [14]): significantly increased | intracellular NTP levels (AML blasts [4]; [14]): significantly decreased | NAD+ levels (AML blasts [4]; blasts from Patient 17, p = 0.03): NAD+ levels significantly decreased | NAD+ levels (AML blasts [4]; blasts from Patient 19): NAD+ levels significantly increased | intracellular NTP levels (AML blasts [4]; blasts from Patient 19 (lower exposure), p<0.05): significantly reduced NTP levels | extension of median survival (PDX AML-04030094 model): 7 days | modulation of baseline OCR [5]: induced moderate modulation of baseline OCR | plasma lactate ([6]; C56Bl6 mice): elevated by all doses | plasma lactate ([6]; NSG mice): only elevated by the 5 mg/kg dose | spontaneous pain: time in the chamber associated with pain relief (C57BL/6J mice [7]; IACS-010759-treated vs vehicle-treated mice): spent significantly more time in the chamber associated with pain relief | balance and fine motor function (C57BL/6J mice [8]; beam walk test, vs vehicle-treated mice): significant decrease in balance and fine motor function | OCR in dorsal root ganglia (DRG neurons; 3–4 hours and 5 weeks after the last dose): dose-dependently inhibited OCR | intraepidermal nerve fiber density (IENF) in hind paw skin (C57BL/6J mice [9]): reduced intraepidermal nerve fiber density | expression of ATF3 (ATF3): did not increase | drug exposure associated with increased probability of elevated lactate ([10]; equivalent of the nM value): > 4.5 ng/mL | drug exposure associated with increased probability of elevated lactate ([10]; plasma IACS-010759, AML and Solid Tumor cohorts): > 8 nM | inhibition of mitochondrial complex I (mitochondrial complex I): selectively inhibited mitochondrial complex I

O=C(CCCCCCNC(=O)c1cnc(N(c2ccccc2)c2ccccc2)nc1)NO [ACY-1215, reference compound]
effect on IACS-010759-induced mechanical allodynia (C57BL/6J mice [11]): significantly attenuated | effect on IACS-010759-induced spontaneous pain (C57BL/6J mice [7]; [15]): prevented | effect on IACS-010759-induced sensorimotor deficits (C57BL/6J mice [8]; [15]): prevented | effect on IACS-010759-induced reduction of OCR in the DRG (DRG neurons; [15]): did not prevent | effect on IACS-010759-induced damage to the myelin of the sciatic nerve (C57BL/6J mice [12]): prevented
